Blank lines part the entries; values can stand above or below the molecule they belong to. Ends that are not written are not given here.
How the values were obtained:
Format in all cases: cell-based
[1] = molecular target: T1, mFpr-rs1 (Mus musculus, UniProt O08790); assay: FLIPR Ca2+ assay, HEK293T cells transfected with mFpr-rs1 and Gα16
T1 sequence (O08790 1-351): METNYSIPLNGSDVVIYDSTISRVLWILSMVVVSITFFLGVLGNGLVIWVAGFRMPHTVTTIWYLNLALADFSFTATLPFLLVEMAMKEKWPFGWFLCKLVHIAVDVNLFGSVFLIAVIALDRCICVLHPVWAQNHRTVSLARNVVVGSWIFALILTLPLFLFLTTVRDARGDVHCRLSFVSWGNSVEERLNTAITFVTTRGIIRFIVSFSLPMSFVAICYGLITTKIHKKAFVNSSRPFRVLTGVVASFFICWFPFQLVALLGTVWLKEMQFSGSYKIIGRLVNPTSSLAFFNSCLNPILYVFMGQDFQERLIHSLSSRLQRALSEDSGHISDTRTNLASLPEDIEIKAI

[2] = molecular target: T2, hFPR2 (Homo sapiens, UniProt P25090); assay: FLIPR Ca2+ assay, HEK293T cells transfected with hFPR2 and Gα16; conditions: 1% DMSO
T2 sequence (P25090 1-351): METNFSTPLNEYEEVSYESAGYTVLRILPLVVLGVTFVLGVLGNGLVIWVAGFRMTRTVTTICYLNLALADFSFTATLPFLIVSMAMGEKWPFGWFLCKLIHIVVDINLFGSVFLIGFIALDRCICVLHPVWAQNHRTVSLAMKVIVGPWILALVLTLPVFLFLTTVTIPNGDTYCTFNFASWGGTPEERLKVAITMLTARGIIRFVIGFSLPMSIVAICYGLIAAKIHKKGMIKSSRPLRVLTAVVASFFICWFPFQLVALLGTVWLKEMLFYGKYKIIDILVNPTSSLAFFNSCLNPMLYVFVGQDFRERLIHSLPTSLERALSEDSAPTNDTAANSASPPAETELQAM

[3] = molecular target: T3, mFpr2 (Mus musculus, UniProt O88536); assay: FLIPR Ca2+ assay, HEK293T cells transfected with mFpr2 and Gα16
T3 sequence (O88536 1-351): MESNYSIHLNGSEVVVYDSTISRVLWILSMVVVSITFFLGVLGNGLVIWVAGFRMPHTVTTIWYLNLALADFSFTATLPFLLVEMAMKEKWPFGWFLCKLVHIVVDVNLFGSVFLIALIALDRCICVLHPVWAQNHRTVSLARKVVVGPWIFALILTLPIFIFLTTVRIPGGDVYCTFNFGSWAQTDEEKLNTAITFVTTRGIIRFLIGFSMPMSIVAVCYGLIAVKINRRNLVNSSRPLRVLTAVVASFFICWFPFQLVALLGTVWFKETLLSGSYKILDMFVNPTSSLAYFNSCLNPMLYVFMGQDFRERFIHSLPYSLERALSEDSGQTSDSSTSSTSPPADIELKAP

[4] = molecular target: T4, mFpr1 (Mus musculus, UniProt P33766); assay: FLIPR Ca2+ assay, HEK293T cells transfected with mFpr1 and Gα16
T4 sequence (P33766 1-364): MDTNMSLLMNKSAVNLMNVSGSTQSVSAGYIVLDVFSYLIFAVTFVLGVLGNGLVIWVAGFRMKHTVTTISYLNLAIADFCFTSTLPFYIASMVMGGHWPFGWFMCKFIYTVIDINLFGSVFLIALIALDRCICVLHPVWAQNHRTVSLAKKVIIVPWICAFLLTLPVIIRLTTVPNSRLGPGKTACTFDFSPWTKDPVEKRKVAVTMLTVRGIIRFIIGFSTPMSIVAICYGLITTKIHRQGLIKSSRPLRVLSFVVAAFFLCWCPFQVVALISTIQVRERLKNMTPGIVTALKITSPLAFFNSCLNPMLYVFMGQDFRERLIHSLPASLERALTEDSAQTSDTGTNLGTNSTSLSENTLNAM

[5] = test system: mock-transfected cells; assay: FLIPR Ca2+ assay, mock-transfected negative control; conditions: mock-transfected negative controls; different kinetics
Procedure, shortened: (§1)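 HEK293T PEAKrapid cells seeded on poly-D-lysine, transfected 24 h later (jetPEI) with receptor plus Gα16 in equal amounts, or empty vector for mock. After 48 h, loaded with 2 μM Fluo-4 AM and 50 μM probenecid for 2 h at room temperature in C1 buffer (HEPES, pH 7.2), then rinsed three times. About 50,000 cells per well on FLIPR; ligands in C1. Response is ΔF/F0 (peak over baseline), fitted with a variable-slope sigmoid.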

[6] = test system: human receptors (hFPR1, hFPR2, hFPR3); assay: FLIPR Ca2+ assay, human receptors
Procedure, shortened: as §1

[7] = molecular target: T3, mFpr2; assay: Single-cell resolution Ca2+ imaging, mFpr2; conditions: 9 μM fMLF; single-cell Fura-2 Ca2+ imaging
Procedure, shortened: (§2)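 Single-cell Ca2+ imaging on a Pathway Bioimager. HEK293T PEAKrapid cells cotransfected with receptor, Gα16 and EGFP plasmid (1/10) and loaded with Fura-2/AM. […] C1 buffer application served as mechanical control, with buffer-responding cells excluded; 30 μM ATP checked viability. Mock-transfected cells were the negative control, and responding cells were counted.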

[8] = test system: all other family members (hFPR3, vomeronasal Fprs); assay: Single-cell resolution Ca2+ imaging, all other Fpr family members; conditions: 9 μM fMLF; single-cell Fura-2 Ca2+ imaging
Procedure, shortened: as §2

[9] = molecular target: T4, mFpr1; assay: Single-cell resolution Ca2+ imaging, mFpr1; conditions: 9 μM fMLF; single-cell Fura-2 Ca2+ imaging
Procedure, shortened: as §2

receptor activation (in words) [1]: but not mFpr-rs1
receptor activation (in words) [2]: susceptible
saturation reached at ([3]; DMSO concentration): ~3%
threshold of activation ([3]; DMSO concentration): ~0.1%
saturation reached at ([4]; DMSO concentration, FLIPR Ca2+): ~3%
threshold of activation ([4]; DMSO concentration, FLIPR Ca2+): ~0.1%
Molecule: C[S+](C)[O-] [DMSO, dimethyl sulfoxide]
concentrations giving unspecific DMSO-dependent signals [5]: > 2%

Ca2+ response (in words) [6]: robust Ca^2+ elevations
Molecule: Ac2-26: classical Fpr agonist purchased from Tocris (Ac-AMVSEFLKQAWFIENEEQEYVQTVK; UniProt P04083 2-26, looked up, fragment)

Molecule: H-RIHIGPGRALYTT-OH [V3gp120 HIV (BK-130)]
concentrations at which only a weak activation was seen ([3]; weak activation): ≥ 30 µM
EC50 [4]: 4.5 µM
activation threshold ([4]; FLIPR Ca2+): ~1 µM
subtype selectivity (in words) ([4]; mFpr1 versus mFpr2, FLIPR Ca2+): strongly preferential activators of mFpr1

activation by fMLF (in words) [7]: could be activated
activation by fMLF (in words) [9]: could be activated
Molecule: N-formylmethionine-leucine-phenylalanine [fMLF]
activation by fMLF (in words) [8]: did not respond

Reference: publication PMC3460462 (The Journal of Biological Chemistry, 2012)
